E-selectin induc = induces E-selectin expression in human endothelial cells | AID 686992 | P16581 | activation, % at 7.58 µM | 0.37% of 260,000 active | HUVEC E-selectin immunofluorescence imaging; normalized: neutral wells 0, TNF-alpha wells 100;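 active means mean E-selectin-positive cell signal at least 10% of the positive control, reached in at least 60% of replicates, without over 20% cell loss; inconclusive means no rule given, readout overlaps actives, possibly toxicity-flagged; inactive means the rest, including those meeting only one limit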
Target sequence (P16581 whole entry, looked up): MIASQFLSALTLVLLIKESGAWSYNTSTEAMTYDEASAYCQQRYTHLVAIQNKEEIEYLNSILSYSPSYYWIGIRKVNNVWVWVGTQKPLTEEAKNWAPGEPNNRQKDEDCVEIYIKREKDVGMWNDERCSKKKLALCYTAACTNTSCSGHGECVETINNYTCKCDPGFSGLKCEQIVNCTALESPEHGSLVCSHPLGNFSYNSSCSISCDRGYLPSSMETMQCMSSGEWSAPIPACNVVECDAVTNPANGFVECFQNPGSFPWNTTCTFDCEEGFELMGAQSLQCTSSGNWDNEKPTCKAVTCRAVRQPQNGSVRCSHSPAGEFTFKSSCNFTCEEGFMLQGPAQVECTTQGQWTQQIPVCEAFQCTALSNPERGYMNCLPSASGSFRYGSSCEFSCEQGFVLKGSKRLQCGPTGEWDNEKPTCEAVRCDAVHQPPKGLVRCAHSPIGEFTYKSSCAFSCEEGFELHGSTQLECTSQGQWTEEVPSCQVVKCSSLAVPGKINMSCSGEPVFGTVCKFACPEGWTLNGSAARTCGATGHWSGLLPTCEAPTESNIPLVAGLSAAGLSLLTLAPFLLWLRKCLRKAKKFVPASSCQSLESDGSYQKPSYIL
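Assay system: HUVEC, human umbilical vein endothelial cells / Amount: 3,000 HUVEC/well / Controls: TNF-alpha positive control, DMSO neutral control / Compound dosing: single concentration / Medium: EGM-2 over gelatin coat / Evaluation: percent E-selectin-positive cells / Signal: immunofluorescence imaging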
DENV2 CPE rescue = inhibitors of DENV2 cytopathic effect | DENV2-infected cells, cytopathic effect rescue, plate reader | CPE inhibition, % at 9.99 µM | 1.7% of 350,000 active | AID 651640; in the data active means CPE inhibition above about 20%, passing the limit was not always enough; inconclusive means no clear call, values can overlap the other calls; tested in BHK-21 cells;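 further: 0% = median of neutral control wells and 100% = median of positive control wells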
Cneo AK release = causes C. neoformans cell lysis; adenylate kinase release luminescence, 4 h; normalised: neutral wells 0, clomiphene wells 100; AID 651654; lysis activity, % at 15 µM; 0.2% of 360,000 active;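 active means mean lysis activity across replicates of at least 80%, whatever share of replicates individually reach that level; inactive means mean lysis activity below 80%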
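Material: C. neoformans cells; Schedule: 4 h static compound exposure, 37 °C, read 1 h post-reagent; Measured by: adenylate kinase release luminescence; Read-out: signal increase indicating cell lysis; Controls: Clomiphene as positive lysis control.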
miR122 inh = miR-122 inhibition in Huh7 cells; 0.3% of 340,000 active; Huh7 miR-122 Renilla luciferase sensor, 48 h; neutral wells = 0, positive control = 100; activation (reporter increase), % at 12.5 µM;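 active means mean replicate activation score at least 90 and every replicate individually at or above 90; inconclusive means only one of the two criteria met; inactive means neither criterion met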;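 further: higher luciferase means less miR-122 activity so hits act as miR-122 inhibitors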
rRNA inh HTS = inhibitors of bacterial rRNA selective over humanized ribosomes. 1.6% of 350,000 active. E. coli WT GFP vs humanized-ribosome RFP mutants, fluorescence, 24 h; active compounds read low; DMSO median 0, no signal -100. AID 720706. GFP signal change (wild-type ribosome), % (test concentration not listed);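 active means significant combined selectivity score with lowered wild-type GFP, culture density cut under 30%, mutant RFP and density less affected; inactive means any of these conditions unmet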
* hit, by the source's call; ? = inconclusive; · = not tested or not shown; [ ] = remark or other dose. Hits are enriched below; roughly 3.1% of the tested compounds scored in any of these assays.

SMILES	E-selectin induc	DENV2 CPE rescue	Cneo AK release	miR122 inh	rRNA inh HTS
C[C@@H]1CN([C@H](C)CO)C(=O)Cc2cc(NC(=O)c3ccncc3)ccc2O[C@H]1CN(C)Cc1ccc(C(=O)Nc2ccccc2N)cc1	6	-2	·	·	-4
C[C@@H]1CN([C@H](C)CO)C(=O)c2cc(NC(=O)Nc3ccccc3)ccc2O[C@@H](C)CCCCO[C@@H]1CN(C)Cc1ccc(C(F)(F)F)cc1	0	-4	-1	-2[16.7 µM]	0
C[C@@H](CO)NC(=O)c1ccc2c3n(nc2c1)-c1ccccc1CO3	2	40*	-6	-6	-10
COc1cccc(-c2ccc([C@H]3[C@H]4CN(CC5CC5)CCCCN4[C@H]3CO)cc2)c1	0	19	40	19[16.7 µM]	6
CC(CCCN(C)C)C(Cc1ccccc1)c1ccccc1 (stereo not drawn)	0	-6	2	-5	-47*
Cc1noc(C)c1S(=O)(=O)Nc1ccc2c(c1)C(=O)N([C@@H](C)CO)C[C@H](C)[C@H](CN(C)C(=O)c1ccccc1)OCCCC[C@H](C)O2	0	3	-10	-1[16.7 µM]	-2
O=C(C1CCCCC1)N1CC2(C1)[C@H](c1ccccc1)[C@H](CO)N2Cc1cncnc1	0	40*	·	·	0
CO[C@@H]1CN(C)C(=O)c2ccc(NC(=O)c3ccccc3)cc2OC[C@@H](C)N(C(=O)CN(C)C)C[C@H]1C	0	-3	2	-3[16.7 µM]	1
C=CCNC(=O)CSc1nc2cc(C(=O)OCC)ccc2n1CC	·	-9	1	-5	-43*
Cc1nn(-c2ccccc2)cc1/C=N/O	7	·	0	-7	·
CCC(CC)=NNc1cccc([N+](=O)[O-])c1	·	·	·	4	·
O=C(CSc1ccc(-c2cccnc2)nn1)Nc1ccc(Br)cc1	0	30*	5	-2	·
CC1=C(C(=O)OCc2ccccc2)C(c2ccc3ccccc3c2)NC(=O)N1CCCC(=O)O (stereo not drawn)	0	15	-5	1	-16*
CN1CCN(CC#CCn2c3ccccc3c3ccccc32)CC1	·	-1	2	0	-34*
O=C(Cc1cccc2ccccc12)Nc1ccc(OC(F)F)c(Cl)c1	·	5	-11	94*	-5
C=CCOc1ccc(Br)cc1/C=C1\NC(=S)N(C(C)=O)C1=O	0	-5	-2	5	-32*
CC(C)NC(=O)N(C)C[C@H]1Oc2ccc(NC(=O)Cc3cn(C)c4ccccc34)cc2C(=O)N([C@@H](C)CO)C[C@H]1C	7	-2	0	6[16.7 µM]	2
Cc1cccc(NC(=S)N/N=C/c2cccc(O)c2)c1C	0	1	0	41	-24*
O=C(Nc1ccc(OCc2ccccc2)cc1)Nc1ccccc1C(=O)NCCCN1CCOCC1	1	4	·	3	-22*
CCOc1ccc(/C=N/NC(=S)NC2CC3CC2C2C=CCC32)cc1 (stereo not drawn)	·	1	2	25	-4
O=C(Nc1ccncc1)Nc1cccc(C(F)(F)F)c1	0	-5	-3	·	-53
Cc1noc(C)c1NC(=O)Nc1ccc2c(c1)C(=O)N(C)[C@@H]1CC[C@@H](CC(=O)N[C@H]3CCN(Cc4ccccc4)C3)O[C@@H]1CO2	1	-5	4	10[16.7 µM]	4
Cc1ccc(-n2c(C)nc3ccsc3c2=O)cc1	·	10	0	0	-36*
COc1ccc(Cc2n[nH]c(=S)n2-c2cc(C)ccc2C)cc1OC	0	96*	3	-4	5
C[C@@H]1CN([C@@H](C)CO)C(=O)c2cccc(NS(C)(=O)=O)c2O[C@H]1CN(C)S(=O)(=O)c1ccc(F)cc1	-3	·	·	3[16.7 µM]	3
SMILES	E-selectin induc	DENV2 CPE rescue	Cneo AK release	miR122 inh	rRNA inh HTS
CCCNC(=O)N1[C@H](CO)[C@H](c2ccccc2)[C@@H]1CNC(=O)C1CCCC1	0	22*	·	·	4
COc1ccc(S(=O)(=O)N(C)C[C@H]2OCc3cnnn3CCCC(=O)N([C@@H](C)CO)C[C@@H]2C)cc1	1	-3	-2	58[16.7 µM]	2
N#C[C@@H]1[C@@H](c2ccc(C#CC3CCCCC3)cc2)[C@H](CO)N1C(=O)Cc1ccccn1	0	67*	2	·	-1
COc1ccc(NC(=O)/C=C/c2cc(Br)ccc2OC)cc1	·	·	-1	13	·
COc1cccc(C(=O)N2CCOCC2)c1	0	33*	·	3	8
O=S(=O)(NCCc1ccccc1)c1cccc(S(=O)(=O)N2CCOCC2)c1	·	·	-2	150*	·
CCCCSc1n[nH]c(=S)c2nc[nH]c12	0	-9	0	-6	·
C[C@H](CO)N1C[C@H](C)[C@H](CN(C)S(=O)(=O)c2ccc(Cl)cc2)OCCCC[C@H](C)Oc2ccc(NC(=O)NC3CCCCC3)cc2C1=O	0	50*	-4	-7[16.7 µM]	1

Compound activity from PubChem.
